In general, IC50 refers to the point on the concentration scale where inhibition reaches its midpoint.

This note sets out measurements from ChEMBL document CHEMBL3596096, “Synthesis and biological evaluation of quinones derived from natural product komaroviquinone as anti-Trypanosoma cruzi agents” (Bioorg Med Chem Lett, 2015).

The structures appear in SMILES notation. Active and inactive are the calls of the source. No cut-off for these calls is given here.

Assay [1] relates to Trypanosoma cruzi. In words: Antitrypanosomal activity against trypomastigotes stage of Trypanosoma cruzi infected in human HT1080 cells assessed as inhibition of parasite growth after 24 hrs by microscopic analysis. The class given is functional, organism-based. The settings on record: HT-1080, 24 h. In short, it runs like this:
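Trypomastigotes suspended in DMEM and incubated 24 h with a range of compound concentrations or vehicle (0.1% ethanol). Live parasites were counted microscopically, and the IC50 was determined from the concentration series.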

Assay [2] has as its system Trypanosoma cruzi. The experiment in a line: Antitrypanosomal activity against trypomastigotes stage of Trypanosoma cruzi infected in human HT1080 cells assessed as inhibition of parasite growth at 10 uM after 24 hrs by microscopic analysis. The class given is functional, organism-based. The following applies: HT-1080. In short, it runs like this: (§1)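 Trypomastigotes suspended in DMEM and exposed 24 h to a single compound concentration, alongside vehicle (0.1% ethanol) control and benznidazole. Live parasites were counted microscopically. Values are the mean of four independent experiments, with significance versus control by two-tailed unpaired Student's t-test.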

Assay [3] concerns Trypanosoma cruzi. The experiment in a line: Antitrypanosomal activity against trypomastigotes stage of Trypanosoma cruzi infected in human HT1080 cells assessed as inhibition of parasite growth at 1 uM after 24 hrs by microscopic analysis. The settings on record: HT-1080. The class given is functional, organism-based. In short, it runs like this:
as §1

Another assay concerns HT-1080. In words: Induction of reactive oxygen species formation in human HT1080 cells at 10 to 50 µM by fluorometric analysis. The class given is functional, cell-based. The following applies: […]. The method in brief: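 Intracellular ROS in host HT1080 cells was measured with an intracellular ROS assay kit, read out as fluorescence intensity (RFU). H2O2 and benznidazole were included for comparison.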

Regarding `COC1=C(C(C)C)C(=O)C=C(COC(C)C)C1=O`, in the assay on Trypanosoma cruzi [1], the IC50 is over 10 µM. As for `COC1=C(C(C)C)C(=O)C=C(C[C@@]23CCCC(C)(C)[C@@H]2CC(=O)O3)C1=O`, the “growth inhibition (GI)” value with Trypanosoma cruzi [2] and in the assay on Trypanosoma cruzi [3] was “Active” each time. In the case of `COC1=C(C(C)C)C(=O)C=C(CC2CCCCC2)C1=O`, the IC50 in the assay on Trypanosoma cruzi [1] was over 10 µM.

With `CCCCCCCC1=CC(=O)C(C(C)C)=C(OC)C1=O`, the IC50 in the assay with Trypanosoma cruzi [1] is over 10 µM. For `COC1=C(C(C)C)C(=O)C2=C(C[C@@]34CCCC(C)(C)[C@@H]3C[C@]2(O)O4)C1=O` [KOMAROVIQUINONE], the “growth inhibition (GI)” value in the assay on Trypanosoma cruzi [2] and in the assay on Trypanosoma cruzi [3] was “Active” throughout. For the same molecule, the IC50 in the assay on Trypanosoma cruzi [1] came out at 0.25 µM. Moreover, in the assay on HT-1080, the outcome was Active. As for `COC1=C(C(C)C)C(=O)C=C(CC(C)(C)O)C1=O`, the IC50 with Trypanosoma cruzi [1] was over 10 µM. Consider `COC1=C(C(C)C)C(=O)C=C(CN(C(=O)C2CCCCC2)C2CCCCC2)C1=O`, for which the IC50 in the assay on Trypanosoma cruzi [1] came out at 2.4 µM. Consider `COC1=C(C(C)C)C(=O)C=C(COC(Cn2cncn2)c2ccc(F)cc2F)C1=O` (centres undefined), for which, in the assay with Trypanosoma cruzi [1], the IC50 is 0.3 µM.

As for `COC(=O)C[C@@H]1C(Cc2cc(OC)c(C(C)C)c(OC)c2OC)=CCCC1(C)C`, the “growth inhibition (GI)” value in the assay on Trypanosoma cruzi [2] is “inactive”.

Regarding `COC1=C(C(C)C)C(=O)C=C(CNC(=O)C2CCCCC2)C1=O`, the 50% inhibitory concentration (IC50) with Trypanosoma cruzi [1] came to 0.33 µM.

Consider `COc1cc(C[C@@]23CCCC(C)(C)[C@@H]2CC(=O)O3)c(OC)c(OC)c1C(C)C`, for which the “growth inhibition (GI)” value in the assay on Trypanosoma cruzi [2] was “inactive”. Regarding `COC1=C(C(C)C)C(=O)C=C(COc2ccccc2)C1=O`, the IC50 with Trypanosoma cruzi [1] was over 10 µM. Turning to `COC1=C(C(C)C)C(=O)C=C(Cn2cnc([N+](=O)[O-])c2)C1=O`, the IC50 with Trypanosoma cruzi [1] is over 10 µM. As to `COc1c2c(c(OC)c(C(C)C)c1OC)C1(O)C[C@H]3C(C)(C)CCC[C@@]3(C2)O1`, the “growth inhibition (GI)” value with Trypanosoma cruzi [2] is “inactive”. Take `COC1=C(C(C)C)C(=O)C(C(C)(C)O)=C(C)C1=O`: the “growth inhibition (GI)” value with Trypanosoma cruzi [2] and in the assay on Trypanosoma cruzi [3] was “Active” each time. In the case of `COC1=C(C(C)C)C(=O)C=C(CN(C)C(=O)C2CCCCC2)C1=O`, the IC50 in the assay with Trypanosoma cruzi [1] was 1.1 µM. On to `COc1c(C[C@@]23CCCC(C)(C)[C@@H]2CC(=O)O3)c(I)c(OC)c(C(C)C)c1OC`, for which, in the assay on Trypanosoma cruzi [2], the “growth inhibition (GI)” value is “inactive”.

As to `COC1=C(C(C)C)C(=O)C=C(COc2cccnc2)C1=O`, the IC50 in the assay on Trypanosoma cruzi [1] was over 10 µM. Regarding `COC1=C(C(C)C)C(=O)C=C(CN2CCCC2=O)C1=O`, the IC50 in the assay on Trypanosoma cruzi [1] was over 10 µM. As for `COC1=C(C(C)C)C(=O)C=C(Cc2ccccc2)C1=O`, the IC50 in the assay with Trypanosoma cruzi [1] is over 10 µM.

With `COC1=C(C(C)C)C(=O)C=C(Cn2cncn2)C1=O`, in the assay on Trypanosoma cruzi [1], the IC50 was 9.8 µM. In the case of `COC1=C(C(C)C)C(=O)C=C(CN(C)C(=O)c2ccccc2)C1=O`, the IC50 with Trypanosoma cruzi [1] was over 10 µM. Regarding `COC1=C(C(C)C)C(=O)C=C(CC2(O)CCCCC2)C1=O`, in the assay with Trypanosoma cruzi [1], the IC50 was 0.59 µM. On the same count and under the same terms, under `COC1=C(C(C)C)C(=O)C=C(CN2C(=O)CCc3ccccc32)C1=O` stands 2 µM.

In the case of `O=C(Cn1ccnc1[N+](=O)[O-])NCc1ccccc1` [BENZNIDAZOLE], the IC50 with Trypanosoma cruzi [1] is 6.8 µM. Also, in the assay with HT-1080, the result was Active. Turning to `COC1=C(C(C)C)C(=O)C=C(COC2CCCCC2)C1=O`, the IC50 in the assay with Trypanosoma cruzi [1] is over 10 µM. For the molecule `COC1=C(C(C)C)C(=O)C=C(CC(O)(Cn2cncn2)c2ccc(F)cc2F)C1=O` (centres undefined), in the assay on Trypanosoma cruzi [1], the IC50 was determined as 0.54 µM. For the same molecule, the result in the assay on HT-1080 was Active.
